This passage reports Potencymean and Ki results from ChEMBL document CHEMBL1125113, “(S)-5-fluoro-8-hydroxy-2-(dipropylamino)tetralin: a putative 5-HT1A-receptor antagonist” (J Med Chem, 1990).

The structures appear in SMILES notation.

Assay [1] concerns the target T1, Aromatic-L-amino-acid decarboxylase (Homo sapiens) (UniProt P20711).
T1 sequence (whole entry): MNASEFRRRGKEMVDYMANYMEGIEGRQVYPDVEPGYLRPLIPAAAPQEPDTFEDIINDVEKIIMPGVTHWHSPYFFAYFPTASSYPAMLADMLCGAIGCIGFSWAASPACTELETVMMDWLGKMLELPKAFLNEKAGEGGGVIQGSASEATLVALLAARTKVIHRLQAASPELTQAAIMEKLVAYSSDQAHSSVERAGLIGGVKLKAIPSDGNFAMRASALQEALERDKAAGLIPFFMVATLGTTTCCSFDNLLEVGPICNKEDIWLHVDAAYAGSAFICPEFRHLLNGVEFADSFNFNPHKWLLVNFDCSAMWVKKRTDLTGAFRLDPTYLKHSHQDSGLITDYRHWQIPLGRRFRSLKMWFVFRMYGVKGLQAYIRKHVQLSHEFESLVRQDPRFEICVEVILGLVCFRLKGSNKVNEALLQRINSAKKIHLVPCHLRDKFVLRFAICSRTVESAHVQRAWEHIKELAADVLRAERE
Put plainly: The effect on the accumulation of DOPA in rat brain(striatum), by subcutaneous administration at a dose of 10(umol/kg). It is filed as functional, organism-based. The note with it: target entry is the homologue from another species. A digest of the protocol: (§1)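 Nonpretreated rats received the test drug sc 60 min before death. The decarboxylase inhibitor NSD 1015 (287 µmol/kg sc) was given 30 min before death. Brain 5-HTP and DOPA in limbic and striatal regions were measured by HPLC with electrochemical detection. Values are means ± SEM, with n = 9 controls and 5–7 per experimental group.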

Assay [2] addresses T1, Aromatic-L-amino-acid decarboxylase (Homo sapiens). The experiment in a line: The effect on the accumulation of DOPA in rat brain(limbic), by subcutaneous administration at a dose of 10(umol/kg). In kind it is functional, organism-based. The note with it: target entry is the homologue from another species. In outline: as §1
Assay [3] relates to Rattus norvegicus. The experiment in a line: The effect on the accumulation of 5-HTP in rat brain(striatum), by subcutaneous administration at a dose of 32(umol/kg). In kind it is functional. A digest of the protocol: as §1
Assay [4] deals with Rattus norvegicus. The experiment in a line: The effect on the accumulation of 5-HTP in rat brain(limbic), by subcutaneous administration at a dose of 10(umol/kg). In kind it is functional. In outline: as §1
Assay [5] addresses T2, 5-hydroxytryptamine receptor 1A (Rattus norvegicus, UniProt P19327).
T2 sequence (P19327 whole entry): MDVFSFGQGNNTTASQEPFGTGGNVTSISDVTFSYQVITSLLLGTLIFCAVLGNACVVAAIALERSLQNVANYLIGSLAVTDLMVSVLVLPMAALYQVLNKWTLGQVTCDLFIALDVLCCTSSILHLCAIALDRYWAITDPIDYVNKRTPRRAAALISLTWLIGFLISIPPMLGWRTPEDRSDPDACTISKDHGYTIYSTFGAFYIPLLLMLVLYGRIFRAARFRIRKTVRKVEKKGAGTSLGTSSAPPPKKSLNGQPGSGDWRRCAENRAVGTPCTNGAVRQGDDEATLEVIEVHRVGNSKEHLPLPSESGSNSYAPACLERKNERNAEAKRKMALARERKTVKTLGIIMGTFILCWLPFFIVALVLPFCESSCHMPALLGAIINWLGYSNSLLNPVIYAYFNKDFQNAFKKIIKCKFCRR
The experiment in a line: Binding affinity towards 5-hydroxytryptamine 1A receptor sites in cortical membranes using [3H]8-OH-DPAT as radioligand. It is filed as cell membranes.

The subject of assay [6] is Rattus norvegicus. The experiment in a line: The effect on the accumulation of 5-HTP in rat brain(striatum), by subcutaneous administration at a dose of 10(umol/kg). In kind it is functional. A digest of the protocol: as §1
The target of assay [7] is T1, Aromatic-L-amino-acid decarboxylase (Homo sapiens). The experiment in a line: The effect on the accumulation of DOPA in rat brain(limbic), by subcutaneous administration at a dose of 0.32(umol/kg). In kind it is functional, organism-based. The note with it: target entry is the homologue from another species. In outline:
as §1

The target is the same in assay [8]. The experiment in a line: The effect on the accumulation of DOPA in rat brain(striatum), by subcutaneous administration at a dose of 0.32(umol/kg). In kind it is functional, organism-based. Conditions: target entry is the homologue from another species. In outline: as §1
In assay [9] the test system is Rattus norvegicus. Put plainly: The effect on the accumulation of 5-HTP in rat brain(limbic), by subcutaneous administration at a dose of 0.32(umol/kg). It is filed as functional. In outline: as §1
Assay [10] has as its system Rattus norvegicus. The experiment in a line: The effect on the accumulation of 5-HTP in rat brain(striatum), by subcutaneous administration at a dose of 0.32(umol/kg). It is filed as functional. A digest of the protocol:
as §1

As usually defined, the Ki is a measure of affinity in units of concentration, obtained from inhibition or displacement. Low values mean tighter binding, high ones weaker binding.

Regarding `CCCN(CCC)[C@H]1CCc2c(F)ccc(O)c2C1`, the Potencymean was less than 682 ng/g in [1], 324 ng/g in [2], 91.4 ng/g in assay [3] and 152 ng/g in assay [4]. The same compound returned a Ki in assay [5] of 52 nM.

As for `CCCN(CCC)[C@@H]1CCc2c(F)ccc(O)c2C1`, the Potencymean in assay [1] was 1190 ng/g; in assay [2] it was 398 ng/g; in [6], less than 59.7 ng/g; in [4], less than 86.5 ng/g. In assay [5], this compound yielded a Ki of 6.1 nM.

In the case of `CCCN(CCC)[C@@H]1CCc2cccc(O)c2C1`, the Potencymean in assay [7] was 371 ng/g; in assay [8], 909 ng/g; in [9], less than 103 ng/g; in assay [10] it was less than 53.3 ng/g.
